Tests used:
Assay type in all cases: functional
Oryctolagus cuniculus [1] = species: Oryctolagus cuniculus; test: Compound concentration in low-density lipoprotein (LDL).
In short: (§1)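 Day-84 plasma (EDTA) from rabbits fed 1% drug in chow. LDL isolated by sequential ultracentrifugation at d = 1.019–1.063 g/mL, brought back to the original serum volume, and drug measured by HPLC. Molecules per particle calculated from LDL protein, taking apoB (mw 500 000) as one copy per particle. Mean ± SEM.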

Oryctolagus cuniculus [2] = species: Oryctolagus cuniculus; test: Compound was evaluated for the ability to lower total serum cholesterol levels in 4 Watanabe heritable hyperlipidemic (WHHL) rabbits on day 0.
In short: (§2)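 Modified WHHL rabbits (British half-lop × WHHL cross, homozygous LDL-receptor deficient), age 14 ± 1 weeks, fed 100 g/day rabbit chow repelleted with compound at 1% (wt/wt), content checked by HPLC; controls got plain chow (n = 10). Total serum cholesterol measured enzymatically on days 0, 28, 56 and 84; group mean ± SEM (mg/dL).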

Oryctolagus cuniculus [3] = species: Oryctolagus cuniculus; test: Compound was evaluated for the ability to lower total serum cholesterol levels in 4 Watanabe heritable hyperlipidemic (WHHL) rabbits on day 28.; in short: as §2
Oryctolagus cuniculus [4] = species: Oryctolagus cuniculus; test: Compound was evaluated for the ability to lower total serum cholesterol levels in 4 Watanabe heritable hyperlipidemic (WHHL) rabbits on day 56.; in short: as §2
Oryctolagus cuniculus [5] = species: Oryctolagus cuniculus; test: Compound was evaluated for the ability to lower total serum cholesterol levels in 4 Watanabe heritable hyperlipidemic (WHHL) rabbits on day 84.; in short: as §2
Oryctolagus cuniculus [6] = species: Oryctolagus cuniculus; test: Prevention of Cu2+-induced lipid peroxidation of LDL.
In short: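 LDL (d 1.019–1.063 g/mL) isolated from each drug-fed rabbit at day 84 and dialyzed against PBS. Incubated with 5 μM CuSO4 (final) at 37 °C for 3 h; reaction stopped with EDTA. 50 μg LDL treated with TCA and 0.67% TBA at 90 °C for 30 min. TBARS read at 532 nm against an MDA standard curve (0–5 nmol).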

Oryctolagus cuniculus [7] = species: Oryctolagus cuniculus; test: Compound concentration in serum.
In short: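 Rabbits fed 1% (wt/wt) drug in chow (100 g/day) for 84 days. Serum taken at sacrifice on day 84 and extracted with ether/ethanol; extract dried under N2, redissolved, and run on reverse-phase C18 HPLC in acetonitrile/water (85/15) at 1.5 mL/min with detection at 240 nm. Results given as μg/mL, mean ± SEM.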

Oryctolagus cuniculus [8] = species: Oryctolagus cuniculus; test: Percent atherosclerotic lesions in WHHL rabbits.
In short: (§3)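 WHHL rabbits (homozygous LDL-receptor deficient, British half-lop cross, 14 ± 1 weeks) fed 100 g/day chow containing 1% (wt/wt) drug for 84 days, then killed by iv pentobarbital. Aortas stained with Sudan IV; sudanophilic area in thoracic aorta quantified by digital image analysis from staining density. Values are percent lesion area per group.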

[9] = Molar content of compound in low-density lipoprotein (LDL) was obtained from the ratio of molecules to that of LDL particles.; in short: as §1
Oryctolagus cuniculus [10] = species: Oryctolagus cuniculus; test: Compound was evaluated for the ability to lower total serum cholesterol levels in 5 Watanabe heritable hyperlipidemic (WHHL) rabbits on day 0.; in short: as §2
Oryctolagus cuniculus [11] = species: Oryctolagus cuniculus; test: Compound was evaluated for the ability to lower total serum cholesterol levels in 5 Watanabe heritable hyperlipidemic (WHHL) rabbits on day 28.; in short: as §2
Oryctolagus cuniculus [12] = species: Oryctolagus cuniculus; test: Compound was evaluated for the ability to lower total serum cholesterol levels in 5 Watanabe heritable hyperlipidemic (WHHL) rabbits on day 56.; in short: as §2
Oryctolagus cuniculus [13] = species: Oryctolagus cuniculus; test: Compound was evaluated for the ability to lower total serum cholesterol levels in 5 Watanabe heritable hyperlipidemic (WHHL) rabbits on day 84.; in short: as §2
Oryctolagus cuniculus [14] = species: Oryctolagus cuniculus; test: % atherosclerotic lesions in WHHL rabbits.; in short: as §3

| Compound | Drug Conc (LDL) (Oryctolagus cuniculus [1]) | Cholesterol Concentration (Oryctolagus cuniculus [2]) | Cholesterol Concentration (Oryctolagus cuniculus [3]) | Cholesterol Concentration (Oryctolagus cuniculus [4]) | Cholesterol Concentration (Oryctolagus cuniculus [5]) | Lipid peroxidation (nM MDA (mg LDL)-1) (Oryctolagus cuniculus [6]) | Drug Conc (serum) (Oryctolagus cuniculus [7]) | Lesion (Oryctolagus cuniculus [8]) | Molar content (Molecules (LDL particle)-1) [9] | Cholesterol Concentration (Oryctolagus cuniculus [10]) | Cholesterol Concentration (Oryctolagus cuniculus [11]) | Cholesterol Concentration (Oryctolagus cuniculus [12]) | Cholesterol Concentration (Oryctolagus cuniculus [13]) | Lesion (Oryctolagus cuniculus [14]) |
| --- | --- | --- | --- | --- | --- | --- | --- | --- | --- | --- | --- | --- | --- | --- |
| CC(C)(Sc1cc(C(C)(C)C)c(O)c(C(C)(C)C)c1)Sc1cc(C(C)(C)C)c(O)c(C(C)(C)C)c1 [PROBUCOL] | 41 µg/mL | 658 mg/dL | 728 mg/dL | 731 mg/dL | 698 mg/dL | 25 | 56 µg/mL | 47% | 11.3 | – | – | – | – | – |
| CC(C)(C)c1cc(SCSc2cc(C(C)(C)C)c(O)c(C(C)(C)C)c2)cc(C(C)(C)C)c1O | 65 µg/mL | – | – | – | – | 16 | 135 µg/mL | – | 20.3 | 890 mg/dL | 905 mg/dL | 766 mg/dL | 734 mg/dL | 39% |
| CCCCC(C)(Sc1cc(C)c(O)c(C(C)(C)C)c1)Sc1cc(C)c(O)c(C(C)(C)C)c1 | 3 µg/mL | – | – | – | – | 33 | 6.4 µg/mL | – | 0.7 | 1005 mg/dL | 1042 mg/dL | 1079 mg/dL | 1095 mg/dL | 81% |
| CCCC(C)(Sc1cc(C(C)(C)C)c(O)c(C(C)(C)C)c1)Sc1cc(C(C)(C)C)c(O)c(C(C)(C)C)c1 | 23 µg/mL | 685 mg/dL | 885 mg/dL | 796 mg/dL | 782 mg/dL | 30 | 42 µg/mL | – | 6.2 | – | – | – | – | 53% |
